Molecules are shown by their SMILES. pEC50: −log10 of the molar value. Some results are limits rather than exact numbers.

The test system of experiment [1] is Human immunodeficiency virus 1. Description: Inhibition of HIV-1 LA1 cytopathic effects on CEM-CL13 cells in vitro. The experiment is classed as functional, organism-based. The following applies: Human immunodeficiency virus 1, CEM-CL13. An outline of the steps: (§1)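 CEM-c113 cells (1×10^4/well) preincubated 1 h with 10-fold compound dilutions, then infected with HIV-1 LAI; cultured 7 days at 37 °C, 5% CO2; cytopathic effect scored by MTT viability versus infected untreated cells; EC50 = 50% reduction of CPE; triplicate, mean of ≥2 experiments.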
For orientation: Damage to the host cells serves as the signal in cytopathic effect assays.

Experiment [2] in a line: Ratio of CC50 in CEM-CL13 cells to EC50 in HIV-1 LA1 infected CEM-CL13 cells. The experiment is classed as functional. An outline of the steps:
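Selectivity index computed as CC50 (MTT viability of uninfected treated CEM-c113 cells) divided by EC50 (MTT protection of HIV-1 LAI-infected CEM-c113 cells), both from 7-day cultures at 37 °C exposed to 10-fold compound dilutions.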

In experiment [3] the test system is CEM-c113. Description: Concentration required to reduce by 50% the viability of noninfected treated CEM-CL13 cells. Format: functional. As to conditions: Homo sapiens; call rule not given here. The gist of the method:
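CEM-c113 cells, 1×10^4 per well, exposed to 10-fold dilutions of compound without virus; 7 days at 37 °C, 5% CO2; MTT viability read-out; CC50 = concentration reducing viability by 50% relative to uninfected untreated controls; triplicate wells, mean of at least two experiments.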

The subject of experiment [4] is CEM-c113. Description: Concentration that reduces by 50% the HIV induced cytopathic effect on CEM-CL13 cells by MTT viability assay; NA = Not active. The experiment is classed as functional, cell-based, Homo sapiens. The gist of the method:
as §1

Take `CCOC(=O)Cn1c(=O)c(C)cn(C2CC(N=[N+]=[N-])C(CO)O2)c1=O` (stereo not given): the pEC50 in experiment [1] was 5.83. The Ratio in experiment [2] worked out at 193. The CC50 in experiment [3] is 283 µM.
For `Cc1cn(C2CC(n3c(=O)c(C)cn(C4CC(N=[N+]=[N-])C(CO)O4)c3=O)C(CO)O2)c(=O)[nH]c1=O` (stereo not given) the same measures were 5.66, 30 and 66 µM.
For `C=CCn1c(=O)c(C)cn(C2CC(N=[N+]=[N-])C(CO)O2)c1=O` (stereo not given) the same measures were 4.49, 11 and 350 µM.
For `Cc1cn(C2CC(N=[N+]=[N-])C(CO)O2)c(=O)n(CC2CC(CO)=NO2)c1=O` (stereo not given), in that order: 6.30, 52 and 26 µM.
In experiment [1], `Cc1cn(C2CC(N=[N+]=[N-])C(CO)O2)c(=O)n(C)c1=O` (stereo not given) gave a pEC50 of 6.03. In addition, the Ratio in experiment [2] turned out to be 380. The same compound gave a CC50 in experiment [3] of 355 µM.
For `Cc1cn(C2CC(N=[N+]=[N-])C(CO)O2)c(=O)n(CC2CO2)c1=O` (stereo not given), in experiment [1], the pEC50 was 5.17. Also, the Ratio in experiment [2] came to 9. This compound registered a CC50 in experiment [3] of over 62 µM.
For `Cc1cn(C2CC(N=[N+]=[N-])C(CO)O2)c(=O)n(N)c1=O` (stereo not given), in that order: 7.35, 10000 and 450 µM.
As for `Cc1cn(C2CC(N=[N+]=[N-])C(CO)O2)c(=O)n(Cc2ccccc2)c1=O` (stereo not given), the EC50 result in experiment [4] is reported as “Not Active”. For the same compound, the CC50 in experiment [3] was 28 µM.
In the case of `COCCOCn1c(=O)c(C)cn(C2CC(N=[N+]=[N-])C(CO)O2)c1=O` (stereo not given), in experiment [1], the pEC50 is 5.25. The Ratio in experiment [2] is given as 50. The compound also had a half-maximal cytotoxic concentration (CC50) in experiment [3] of 281 µM.
For `Cc1cn(C2CC(N=[N+]=[N-])C(CO)O2)c(=O)n(CCO)c1=O` (stereo not given) the same measures were 6.52, 537 and 161 µM.
For `Cc1cn(C2CC(N=[N+]=[N-])C(CO)O2)c(=O)n(CCCCCCO)c1=O` (stereo not given), in that order: 7.09, 780 and 64 µM.
For `Cc1cn(C2CC(N=[N+]=[N-])C(CO)O2)c(=O)n(Cc2ccoc2)c1=O` (stereo not given), in that order: 3.84, 2 and over 288 µM.
For the compound `Cc1cn(C2CC(N=[N+]=[N-])C(CO)O2)c(=O)n(CCCO)c1=O` (stereo not given), the pEC50 in experiment [1] was 6.82. In experiment [2], the Ratio turned out to be 1027. For the same compound, the midpoint of cytotoxicity in experiment [3], the CC50, lay at 154 µM.
In experiment [1], `CCOC(Cn1c(=O)c(C)cn(C2CC(N=[N+]=[N-])C(CO)O2)c1=O)OCC` (stereo not given) showed a pEC50 of 5.30. For the same compound, the Ratio in experiment [2] was 26. The CC50 in experiment [3] was determined as 130 µM.
Compound `CCCCCn1c(=O)c(C)cn(C2CC(N=[N+]=[N-])C(CO)O2)c1=O` (stereo not given) had a pEC50 in experiment [1] of 6.05. The Ratio in experiment [2] is recorded as over 67. In experiment [3], this compound returned a CC50 of over 60 µM.
For `Cc1cn(C2CC(N=[N+]=[N-])C(CO)O2)c(=O)n(CCN2C(=O)c3ccccc3C2=O)c1=O` (stereo not given) the same measures were 3.96, 2 and 227 µM.
In experiment [1], `Cc1cn(C2CC(N=[N+]=[N-])C(CO)O2)c(=O)n(CCBr)c1=O` (stereo not given) gave a pEC50 of 5.57. Also, the Ratio in experiment [2] is given as 20. The compound also yielded a CC50 in experiment [3] of 53 µM.
For `Cc1cn(CCn2c(=O)c(C)cn(C3CC(N=[N+]=[N-])C(CO)O3)c2=O)c(=O)[nH]c1=O` (stereo not given) the same measures were 6.32, 60 and over 29 µM.
As to `COc1nc(=O)n(CCn2c(=O)c(C)cn(C3CC(N=[N+]=[N-])C(CO)O3)c2=O)cc1C` (stereo not given), in experiment [4], the EC50 entry is listed as “Not Active”. In experiment [3], this compound registered a CC50 of 29 µM.
On to `CCOP(=O)(Cn1c(=O)c(C)cn(C2CC(N=[N+]=[N-])C(CO)O2)c1=O)OCC` (stereo not given), for which the pEC50 in experiment [1] was 7.15. In experiment [2], the Ratio is reported as 3380. In experiment [3], half-maximal cytotoxicity (CC50) was put at 240 µM.
For `Cc1cn(C2CC(N=[N+]=[N-])C(CO)O2)c(=O)n(CCn2c(=O)c(C)cn(C3CC(N=[N+]=[N-])C(CO)O3)c2=O)c1=O` (stereo not given) the same measures were 6.15, 51 and 36 µM.
For `Cc1cn(C2CC(N=[N+]=[N-])C(CO)O2)c(=O)n(CCN=[N+]=[N-])c1=O` (stereo not given), in that order: 6.59, 230 and 60 µM.
For `Cc1cn([C@H]2C[C@H](N=[N+]=[N-])[C@@H](CO)O2)c(=O)[nH]c1=O` [ZIDOVUDINE] the same measures were 8.52, 1667 and over 5 µM.
In experiment [1], `Cc1cn(C2CC(N=[N+]=[N-])C(CO)O2)c(=O)n(CC2COC(C)(C)O2)c1=O` (stereo not given) gave a pEC50 of 5.89. Besides, in experiment [2], the Ratio came out at 100. Moreover, the CC50 in experiment [3] is over 131 µM.

A word on the pEC50: it is −log10 of the EC50, conventionally taken in molar units. Read a low pEC50 as a large EC50. As a reminder, the CC50 is the concentration at which the toxic effect on the cells reaches its halfway point.

The values above are taken from ChEMBL document CHEMBL1130032, “Preparation and anti-HIV activity of N-3-substituted thymidine nucleoside analogs” (J Med Chem, 1997).
